{
  "source": "paper PMC3428429",
  "about": "(Biochimica et biophysica acta, 2012)",
  "key": {"[1]": {"assay": "Two step assay, step one: terbium/DPA leakage from vesicles"}, "[2]": {"assay": "Incremental leakage assay"}, "[3]": {"assay": "Serial dilution leakage assay", "settings": "independent of total P:L (0.05 to 0.001)", "method_in_brief": "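Terbium-loaded LUVs (100 nm extruded; 50 mM TbCl₃, 100 mM sodium citrate, 10 mM TES pH 7.2 inside), external Tb removed by gel filtration. Outside buffer is 300 mM NaCl, 10 mM TES pH 7.2 with 50 μM DPA. Test compound runs 0.078–1.25 μM at six fixed total P:L ratios in 96-well plates. Triton X-100 wells with matched lipid give 100% leakage. Repeated with BSA to block well adsorption.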"}, "[4]": {"assay": "Two step assay, step two: dithionite quenching of NBD lipids", "settings": "1 μM peptide, at least 8 h"}},
  "data": [
    {"substance": "Ac-UPUAUAQUVUGLUPVUUQQF-OH [alamethicin]", "values": [
      {"measurement": "lowest P:L ratio with measurable pore-forming activity", "setting": "[1]; 1:10000 or 10 peptides per vesicle, supplemental Figure S1", "result": "≤ 0.0001"},
      {"measurement": "leakage in multiple lipid additions, PEG-lipid vesicles", "setting": "[2]; vesicles containing 5 mol % PEG2000-headgroup conjugated lipids, supplemental Figure S5A", "result": "near complete leakage in multiple lipid additions"},
      {"measurement": "lipid exchange between vesicles along with peptide", "setting": "[2]; vesicles doped with fluorescent lipids, supplemental Figure S5B", "result": "no lipid exchange between vesicles"},
      {"measurement": "peptide concentration at which all leakage curves reach 100% leakage", "setting": "[3]", "result": "≤ 500", "unit": "nM"}
    ]},
    {"substance": "ALWKTMLKKLGTMALHAGKAALGAAADTISQGTQ [dermaseptin S1]", "values": [
      {"measurement": "terbium leakage", "setting": "[1]; P:L=0.02 (1:50), only in PG-containing vesicles, 1 μM peptide, at least 8 h", "result": "high leakage"},
      {"measurement": "access to the vesicle interior at equilibrium", "setting": "[4]; P:L = 0.005 (1:200)", "result": "no access to the vesicle interior at equilibrium"},
      {"measurement": "access to NBD lipids at equilibrium", "setting": "[4]; P:L=0.02 (1:50), only in PG-containing vesicles", "result": "high access to NBD lipids"}
    ]}
  ]
}
